Data published in ChEMBL document CHEMBL3396961, “Novel pyrazole-5-carboxamide and pyrazole-pyrimidine derivatives: synthesis and anticancer activity” (Eur J Med Chem, 2015).

Assays:
[1] = Cytotoxicity against human SGC7901 cells after 48 hrs by MTT assay; type: functional, cell-based; conditions: SGC-7901, 48 h
Outline: (§1)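 Cells were grown to log phase in RPMI 1640 with 10% FBS and seeded at 3×10^4 cells/mL. After 24 h preincubation (37 °C, 5% CO2) they were exposed 48 h to preset concentrations, 6 wells each; vehicle 0.1% DMSO, 5-fluorouracil as reference. MTT (2.5 mg/mL in PBS) for 4 h, formazan dissolved in DMSO, A570 read. IC50 taken at 50% survival; mean ± SD of three experiments in triplicate.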

MGC-803 [2] = experiment: Cytotoxicity against human MGC803 cells after 48 hrs by MTT assay; type: functional, cell-based; conditions: MGC-803, 48 h; outline: as §1
Bcap37 = experiment: Cytotoxicity against human Bcap37 cells after 48 hrs by MTT assay; type: functional, cell-based; conditions: Bcap37, 48 h; outline: as §1
[3] = target: Telomerase reverse transcriptase (Homo sapiens, UniProt O14746); experiment: Inhibition of telomerase in human MGC803 cells after 24 hrs by TRAP-PCR-ELISA; type: cell-based, MGC-803
Telomerase reverse transcriptase, sequence (O14746 whole entry): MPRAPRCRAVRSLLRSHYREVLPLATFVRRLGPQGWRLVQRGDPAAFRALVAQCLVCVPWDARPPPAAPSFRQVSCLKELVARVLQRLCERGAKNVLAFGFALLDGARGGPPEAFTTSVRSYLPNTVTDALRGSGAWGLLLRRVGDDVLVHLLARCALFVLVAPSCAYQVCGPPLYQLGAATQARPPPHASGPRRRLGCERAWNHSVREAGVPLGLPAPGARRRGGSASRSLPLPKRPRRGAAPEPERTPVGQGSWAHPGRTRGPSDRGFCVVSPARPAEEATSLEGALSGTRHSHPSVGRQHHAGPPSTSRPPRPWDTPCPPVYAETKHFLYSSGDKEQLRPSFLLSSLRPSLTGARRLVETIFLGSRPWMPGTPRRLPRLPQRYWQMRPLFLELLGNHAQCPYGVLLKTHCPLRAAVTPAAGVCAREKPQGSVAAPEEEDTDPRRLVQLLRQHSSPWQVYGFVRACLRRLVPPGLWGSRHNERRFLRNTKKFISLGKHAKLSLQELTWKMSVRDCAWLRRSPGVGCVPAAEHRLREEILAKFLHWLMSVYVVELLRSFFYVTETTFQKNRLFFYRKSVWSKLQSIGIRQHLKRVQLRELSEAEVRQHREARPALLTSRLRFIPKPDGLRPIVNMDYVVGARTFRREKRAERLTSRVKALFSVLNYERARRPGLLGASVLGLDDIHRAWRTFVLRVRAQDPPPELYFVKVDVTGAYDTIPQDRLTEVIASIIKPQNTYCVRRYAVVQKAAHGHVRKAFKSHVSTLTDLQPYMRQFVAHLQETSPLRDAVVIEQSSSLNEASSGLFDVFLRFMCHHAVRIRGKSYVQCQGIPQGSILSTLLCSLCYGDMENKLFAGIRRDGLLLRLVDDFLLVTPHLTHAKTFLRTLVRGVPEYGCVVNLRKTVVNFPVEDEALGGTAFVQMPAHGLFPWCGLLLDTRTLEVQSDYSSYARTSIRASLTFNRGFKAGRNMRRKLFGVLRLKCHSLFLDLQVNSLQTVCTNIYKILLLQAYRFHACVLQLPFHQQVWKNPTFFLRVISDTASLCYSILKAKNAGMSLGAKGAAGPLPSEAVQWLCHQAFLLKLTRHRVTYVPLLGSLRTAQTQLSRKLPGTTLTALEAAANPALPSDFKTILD

MGC-803 [4] = experiment: Cell cycle arrest in human MGC803 cells assessed as accumulation at G1 phase at 3 uM after 48 hrs by propidium iodide staining-based flow cytometry (reference value: 62.91%); type: functional
MGC-803 [5] = experiment: Cell cycle arrest in human MGC803 cells assessed as accumulation at G2 phase at 3 uM after 48 hrs by propidium iodide staining-based flow cytometry (reference value: 6.7%); type: functional
MGC-803 [6] = experiment: Cell cycle arrest in human MGC803 cells assessed as accumulation at S phase at 3 uM after 48 hrs by propidium iodide staining-based flow cytometry (reference value: 30.38%); type: functional

CCCc1nn(C)c2c(=O)[nH]c(/C=C/c3ccccc3)nc12
IC50 [1]: 17.2 µM
IC50 (MGC-803 [2]): 22.6 µM
IC50 (Bcap37): 45.3 µM

CCCc1nn(C)c2c(=O)[nH]c(/C=C/c3cc(OC)c(OC)c(OC)c3)nc12
IC50 [1]: 25.7 µM
IC50 (MGC-803 [2]): 32.8 µM
IC50 (Bcap37): 37.4 µM
IC50 [3]: 19 µM

CCCc1nn(C)c(C(N)=O)c1NC(=O)/C=C/c1ccco1
IC50 [1]: 8.3 µM
IC50 (MGC-803 [2]): 3.01 µM
IC50 (Bcap37): 10.5 µM
Activity (MGC-803 [4]): 59.82%
Activity (MGC-803 [5]): 2.46%
Activity (MGC-803 [6]): 42.2%
IC50 [3]: 1.02 µM

CCCc1nn(C)c(C(N)=O)c1NC(=O)/C=C/c1cc(OC)c(OC)c(OC)c1
IC50 [1]: 12.8 µM
IC50 (MGC-803 [2]): 4.24 µM
IC50 (Bcap37): 55.7 µM
IC50 [3]: 3.49 µM

CCCc1nn(C)c(C(N)=O)c1NC(=O)/C=C/c1ccccc1
IC50 [1]: 8.11 µM
IC50 (MGC-803 [2]): 3.44 µM
IC50 (Bcap37): 46.7 µM
IC50 [3]: 1.98 µM

CCCc1nn(C)c2c(=O)[nH]c(/C=C/c3ccco3)nc12
IC50 [1]: 10.3 µM
IC50 (MGC-803 [2]): 7.14 µM
IC50 (Bcap37): 28.7 µM
IC50 [3]: 15.2 µM

O=c1[nH]cc(F)c(=O)[nH]1 [FLUOROURACIL]
IC50 [1]: 6.56 µM
IC50 (Bcap37): 5.18 µM

CCCc1nn(C)c(C(N)=O)c1NC(=O)c1cc(OC)c(OC)cc1OC
IC50 [1]: 34.8 µM
IC50 (MGC-803 [2]): 29.5 µM
IC50 (Bcap37): 33.5 µM
IC50 [3]: 12.2 µM

CCCc1nn(C)c(C(N)=O)c1NC(=O)c1cc(OC)c(OC)c(OC)c1
IC50 [1]: 13.4 µM
IC50 (MGC-803 [2]): 4.57 µM
IC50 (Bcap37): 40.4 µM
IC50 [3]: 7.87 µM
